In brackets after ≈: the same amount, converted by molar mass.
Columns and labels:
[1] = Volume of distribution in Balb/c mouse at 3 mg/kg, iv by LC-MS/MS analysis; type: ADME, organism-based; design: dose 3 mg/kg, route intravenous; conditions: in vivo
[2] = Clearance in Balb/c mouse at 3 mg/kg, iv by LC-MS/MS analysis; type: ADME, organism-based; design: dose 3 mg/kg, route intravenous; conditions: in vivo
[3] = AUC in Balb/c mouse at 3 mg/kg, iv by LC-MS/MS analysis; type: ADME, organism-based; design: dose 3 mg/kg, route intravenous; conditions: plasma
[4] = target: T1, Cell division protein FtsZ (Staphylococcus aureus) (UniProt P0A031); assay: Inhibition of Staphylococcus aureus ATCC 29213 FtsZ-mediated cell division phenotype
T1 sequence (whole entry): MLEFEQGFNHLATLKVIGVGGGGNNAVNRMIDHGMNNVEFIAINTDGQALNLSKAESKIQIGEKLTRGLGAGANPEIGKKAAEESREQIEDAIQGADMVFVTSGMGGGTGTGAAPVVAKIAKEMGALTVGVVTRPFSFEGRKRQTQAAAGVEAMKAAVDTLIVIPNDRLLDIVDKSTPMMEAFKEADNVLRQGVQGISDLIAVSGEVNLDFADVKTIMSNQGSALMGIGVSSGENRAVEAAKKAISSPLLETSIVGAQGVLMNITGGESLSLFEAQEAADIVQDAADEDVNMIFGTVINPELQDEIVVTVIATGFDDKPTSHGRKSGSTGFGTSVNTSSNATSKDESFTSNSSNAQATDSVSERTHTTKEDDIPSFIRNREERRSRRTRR
Outline: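 S. aureus ATCC 29213 cell division inhibition assay run alongside MIC testing; value is the lowest concentration at which an inhibition of cell division phenotype was seen (µg/mL).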

[5] = Initial plasma concentration in Balb/c mouse at 3 mg/kg, iv by LC-MS/MS analysis; type: ADME, organism-based; design: dose 3 mg/kg, route intravenous
[6] = test system: Staphylococcus aureus; assay: Antibacterial activity against Staphylococcus aureus ATCC 29213 by broth microdilution method; type: functional
Outline: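 Broth microdilution MIC per CLSI guidelines against S. aureus ATCC 29213; MIC in µg/mL.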

[7] = Chemical stability of the compound in PBS buffer assessed as compound remaining at 10 uM at pH 7.4 after 24 hrs by LC-MS/MS analysis; type: physicochemical; conditions: read-out: Stability
Outline: (§1)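 Compound at 10 μM in PBS pH 7.4 or neat mouse plasma, 5% v/v DMSO final, incubated 24 h at 37 °C. Samples extracted with acetonitrile and centrifuged; supernatant analysed by LC-MS; reported as % remaining.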

[8] = Metabolic stability in mouse plasma assessed as compound remaining at 10 uM after 24 hrs by LC-MS/MS analysis; type: ADME, cell-free; conditions: read-out: Stability; outline: as §1
[9] = Half life in Balb/c mouse at 3 mg/kg, iv by LC-MS/MS analysis; type: ADME, organism-based; design: dose 3 mg/kg, route intravenous; conditions: in vivo
[10] = Half life in CD-1 mouse hepatocytes at 10 uM by LC-MS/MS analysis; type: ADME, cell-based, Hepatocyte
Outline: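 Cryopreserved CD-1 mouse hepatocytes (5×10^4 cells), compound 10 μM in duplicate, 0.5% v/v DMSO final; stopped with DMSO at seven time points up to 120 min. Acetonitrile extraction, centrifugation, LC-MS of supernatant; half-life in min.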

[11] = Half life in mouse microsomes at 10 uM by LC-MS/MS analysis; type: ADME, Microsome
Outline: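 Mouse microsomes at 1 mg/mL protein, compound 10 μM, 0.1% v/v DMSO final; started with 1 mM NADPH, stopped with DMSO at 0, 10, 30, 60 min. Acetonitrile extraction, centrifugation, LC-MS of supernatant; half-life in min.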

[12] = test system: Staphylococcus aureus; assay: Antibacterial activity against Staphylococcus aureus harboring FtsZ G196A mutant by broth microdilution method; type: functional
Outline: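 S. aureus ATCC 29213 derivative with G196A substitution in FtsZ; MIC by broth microdilution following CLSI guidelines; reported in µg/mL.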

[13] = Kinetic solubility of the compound in PBS buffer at pH 7.4 after 24 hrs by turbidimetric method; type: physicochemical; conditions: read-out: Kinetic_solubility
Outline: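 Turbidimetric: doubling dilutions in DMSO diluted twenty-fold into PBS pH 7.4, equilibrated 24 h at room temperature, absorbance read at 620 nm. Value is highest concentration with no measurable precipitate.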

| SMILES | MIC [4] | MIC [6] | MIC [12] | solubility kinetic at 24 h [13] | also measured |
| --- | --- | --- | --- | --- | --- |
| CC(Oc1ccc(F)c(C(N)=O)c1F)c1nc(-c2ccc(OC(F)(F)F)cc2)c(Br)o1 (racemic) | 0.12 mg/L (≈ 0.237 µM) | 0.12 mg/L (≈ 0.237 µM) | – | – | Vd [1]: 2.7 L/kg; clearance [2]: 2.16 L/h/kg; AUC [3]: 1.4 µg·h/mL; C0 [5]: 2.5 µg/mL; remaining at 24 h, 10 µM [7]: 96%; remaining at 24 h, 10 µM [8]: 104%; half-life [9]: 0.883 h; half-life at 10 µM [10]: 1.69 h; half-life at 10 µM [11]: > 2 h |
| Cc1nnc(CC(Oc2ccc(F)c(C(N)=O)c2F)c2nc(-c3ccc(C(F)(F)F)cc3)c(Br)o2)o1 (racemic) | 16 mg/L (≈ 27.9 µM) | 8 mg/L (≈ 14 µM) | – | – | – |
| CC(Oc1ccc(F)c(C(N)=O)c1F)c1nc(-c2ccc(C(F)(F)F)cc2)c(Br)o1 (racemic) | 0.06 mg/L (≈ 0.122 µM) | 0.06 mg/L (≈ 0.122 µM) | – | – | Vd [1]: 2 L/kg; clearance [2]: 1.32 L/h/kg; AUC [3]: 2.2 µg·h/mL; C0 [5]: 2 µg/mL; half-life [9]: 1.05 h |
| NC(=O)c1c(F)ccc(OCc2nc(-c3ccc(OC(F)(F)F)cc3)c(Cl)o2)c1F | 0.12 mg/L (≈ 0.267 µM) | 0.12 mg/L (≈ 0.267 µM) | 8 mg/L (≈ 17.8 µM) | – | – |
| COc1ccc(-c2nc(COc3ccc(F)c(C(N)=O)c3F)oc2-c2cncs2)cc1 | 2 mg/L (≈ 4.51 µM) | 2 mg/L (≈ 4.51 µM) | – | – | – |
| NC(=O)c1c(F)ccc(OCc2nc(-c3ccc(Cl)cc3)c(CO)o2)c1F | 8 mg/L (≈ 20.3 µM) | 8 mg/L (≈ 20.3 µM) | > 64 mg/L | – | – |
| NC(=O)c1c(F)ccc(OC(CCC(=O)O)c2nc(-c3ccc(C(F)(F)F)cc3)c(Br)o2)c1F (racemic) | 8 mg/L (≈ 14.6 µM) | 8 mg/L (≈ 14.6 µM) | – | 0.4 mg/mL (≈ 728 µM) | – |
| NC(=O)c1c(F)ccc(OC(CCCO)c2nc(-c3ccc(C(F)(F)F)cc3)c(Br)o2)c1F (racemic) | 1 mg/L (≈ 1.87 µM) | 1 mg/L (≈ 1.87 µM) | – | 0.05 mg/mL (≈ 93.4 µM) | – |
| NC(=O)c1c(F)ccc(OC(CCO)c2nc(-c3ccc(C(F)(F)F)cc3)c(Br)o2)c1F (racemic) | 0.5 mg/L (≈ 0.959 µM) | 0.5 mg/L (≈ 0.959 µM) | – | – | – |
| C=CCc1oc(COc2ccc(F)c(C(N)=O)c2F)nc1-c1ccc(Cl)cc1 | 0.06 mg/L (≈ 0.148 µM) | 0.06 mg/L (≈ 0.148 µM) | > 64 mg/L | – | – |
| CN(C)CCC(Oc1ccc(F)c(C(N)=O)c1F)c1nc(-c2ccc(C(F)(F)F)cc2)c(Br)o1 (racemic) | 16 mg/L (≈ 29.2 µM) | 8 mg/L (≈ 14.6 µM) | – | – | – |
| NC(=O)c1c(F)ccc(OC(COC(=O)CCC(=O)O)c2nc(-c3ccc(C(F)(F)F)cc3)c(Br)o2)c1F (racemic) | – | – | – | 0.2 mg/mL (≈ 329 µM) | – |
| NC(=O)c1c(F)ccc(OCc2nc(-c3ccc(O)cc3)co2)c1F | 8 mg/L (≈ 23.1 µM) | 8 mg/L (≈ 23.1 µM) | > 64 mg/L | – | – |
| CC(Oc1ccc(F)c(C(N)=O)c1F)c1nc(-c2ccc(OC(F)(F)F)cc2)c(Cl)o1 (racemic) | 0.25 mg/L (≈ 0.54 µM) | 0.12 mg/L (≈ 0.259 µM) | – | – | Vd [1]: 3.5 L/kg; clearance [2]: 1.86 L/h/kg; AUC [3]: 1.6 µg·h/mL; C0 [5]: 2.1 µg/mL; half-life [9]: 1.32 h |
| NC(=O)c1c(F)ccc(OC(CC(O)CO)c2nc(-c3ccc(C(F)(F)F)cc3)c(Br)o2)c1F (racemic) | 0.5 mg/L (≈ 0.907 µM) | 0.5 mg/L (≈ 0.907 µM) | – | 0.1 mg/mL (≈ 181 µM) | – |
| NC(=O)c1c(F)ccc(OCc2nc(-c3ccc(Cl)cc3)c(N)o2)c1F | > 64 mg/L | > 64 mg/L | > 64 mg/L | – | – |
| NC(=O)c1c(F)ccc(OC(CO)c2nc(-c3ccc(Cl)cc3)c(Br)o2)c1F (racemic) | 0.25 mg/L (≈ 0.528 µM) | 0.25 mg/L (≈ 0.528 µM) | – | – | – |
| NC(=O)c1c(F)ccc(OC(COC(=O)NCC(=O)O)c2nc(-c3ccc(C(F)(F)F)cc3)c(Br)o2)c1F (racemic) | – | – | – | 0.8 mg/mL (≈ 1320 µM) | – |
| NC(=O)c1c(F)ccc(OCc2nc(-c3ccc(C(F)(F)F)cc3)c(Br)o2)c1F | 0.12 mg/L (≈ 0.251 µM) | 0.12 mg/L (≈ 0.251 µM) | 4 mg/L (≈ 8.38 µM) | 0.0125 mg/mL (≈ 26.2 µM) | – |
| NC(=O)c1c(F)ccc(O[C@@H](CO)c2nc(-c3ccc(C(F)(F)F)cc3)c(Br)o2)c1F | 16 mg/L (≈ 31.5 µM) | 16 mg/L (≈ 31.5 µM) | 64 mg/L (≈ 126 µM) | – | – |
| CNCCNC(=O)OCC(Oc1ccc(F)c(C(N)=O)c1F)c1nc(-c2ccc(C(F)(F)F)cc2)c(Br)o1 (racemic) | – | – | – | 0.2 mg/mL (≈ 329 µM) | – |
| COc1ccc(-c2coc(COc3ccc(F)c(C(N)=O)c3F)n2)cc1 | 2 mg/L (≈ 5.55 µM) | 2 mg/L (≈ 5.55 µM) | > 64 mg/L | – | – |
| COc1oc(COc2ccc(F)c(C(N)=O)c2F)nc1-c1ccc(Cl)cc1 | 0.5 mg/L (≈ 1.27 µM) | 0.5 mg/L (≈ 1.27 µM) | – | – | – |
